Laboratory results from ChEMBL document CHEMBL1147601, “Synthesis, biodistribution and micro-PET imaging of radiolabeled antimitotic agent T138067 analogues” (Bioorg Med Chem Lett, 2004).

Legend:
Mus musculus [1] = test: In vivo biodistribution ratio in tumor to that of muscle (T/M ratio) in MCF-7 transfected with IL-1alpha implanted athymic mice; assay type: ADME, organism-based, Muscle tissue
Summary of the method: (§1)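 Tumor-bearing athymic mice 8 weeks after xenograft implantation; tail-vein iv dose of 1–3 mCi [11C]-labeled tracer (subpharmacologic) in conscious restrained animals. Killed by decapitation under halothane at 30 min. Tissues excised and weighed, decay-corrected radioactivity gamma-counted, expressed as % injected dose/g. Tumor/blood and tumor/muscle ratios taken from these values. Mean ± SD, n=3 mice.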

Mus musculus [2] = test: In vivo biodistribution of compound in blood of MDA-MB-435 implanted athymic mice at 30 min post iv injection; assay type: ADME, organism-based; details: 0.5 h; summary of the method: as §1
Mus musculus [3] = test: In vivo biodistribution of compound in lungs of MDA-MB-435 implanted athymic mice at 30 min post iv injection; assay type: ADME, organism-based, Lung; details: 0.5 h; summary of the method: as §1
Mus musculus [4] = test: In vivo biodistribution of compound in bone of MDA-MB-435 implanted athymic mice at 30 min post iv injection; assay type: ADME, organism-based, Bone element; details: 0.5 h; summary of the method: as §1
Mus musculus [5] = test: In vivo biodistribution of compound in muscle of MDA-MB-435 implanted athymic mice at 30 min post iv injection; assay type: ADME, organism-based, Muscle tissue; details: 0.5 h; summary of the method: as §1
[6] = In vivo biodistribution ratio in tumor to that of muscle (T/M ratio) in MDA-MB-435 implanted athymic mice; assay type: functional, Muscle tissue
Summary of the method: (§2)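 Athymic mice 8 weeks after MDA-MB-435 xenograft implantation received a subpharmacologic iv tail-vein dose of the 11C-labelled tracer under conscious restraint. They were killed by decapitation under halothane at 30 min post injection. Tissues were excised and weighed, and decay-corrected radioactivity was gamma-counted as % id/g. The ratio is tumor %id/g over muscle or blood %id/g, given as mean ± SD of n=3 mice.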

Mus musculus [7] = test: In vivo biodistribution of compound in muscle of MCF-7 transfected with IL-1alpha implanted athymic mice at 30 min post iv injection; assay type: ADME, organism-based, Muscle tissue; details: 0.5 h; summary of the method: as §1
Mus musculus [8] = test: In vivo biodistribution of compound in spleen of MCF-7 transfected with IL-1alpha implanted athymic mice at 30 min post iv injection; assay type: ADME, organism-based; details: 0.5 h; summary of the method: as §1
Mus musculus [9] = test: In vivo biodistribution of compound in brain of MDA-MB-435 implanted athymic mice at 30 min post iv injection; assay type: ADME, organism-based; details: 0.5 h; summary of the method: as §1
Mus musculus [10] = test: In vivo biodistribution of compound in liver of MDA-MB-435 implanted athymic mice at 30 min post iv injection; assay type: ADME, organism-based; details: 0.5 h; summary of the method: as §1
Mus musculus [11] = test: In vivo biodistribution of compound in blood of MCF-7 transfected with IL-1alpha implanted athymic mice at 30 min post iv injection; assay type: ADME, organism-based; details: 0.5 h; summary of the method: as §1
[12] = In vivo biodistribution ratio in tumor to that of blood (T/B ratio) in MDA-MB-435 implanted athymic mice; assay type: functional; summary of the method: as §2
Mus musculus [13] = test: In vivo biodistribution of compound in heart of MDA-MB-435 implanted athymic mice at 30 min post iv injection; assay type: ADME, organism-based; details: 0.5 h; summary of the method: as §1
Mus musculus [14] = test: In vivo biodistribution of compound in bone of MCF-7 transfected with IL-1alpha implanted athymic mice at 30 min post iv injection; assay type: ADME, organism-based, Bone element; details: 0.5 h; summary of the method: as §1
Mus musculus [15] = test: In vivo biodistribution of compound in small intestine of MCF-7 transfected with IL-1alpha implanted athymic mice at 30 min post iv injection; assay type: ADME, organism-based; details: 0.5 h; summary of the method: as §1
Mus musculus [16] = test: In vivo biodistribution of compound in small intestine of MDA-MB-435 implanted athymic mice at 30 min post iv injection; assay type: ADME, organism-based; details: 0.5 h; summary of the method: as §1
Mus musculus [17] = test: In vivo biodistribution of compound in spleen of MDA-MB-435 implanted athymic mice at 30 min post iv injection; assay type: ADME, organism-based; details: 0.5 h; summary of the method: as §1
Mus musculus [18] = test: In vivo biodistribution of compound in brain of MCF-7 transfected with IL-1alpha implanted athymic mice at 30 min post iv injection; assay type: ADME, organism-based; details: 0.5 h; summary of the method: as §1
Mus musculus [19] = test: In vivo biodistribution of compound in kidney of MCF-7 transfected with IL-1alpha implanted athymic mice at 30 min post iv injection; assay type: ADME, organism-based; details: 0.5 h; summary of the method: as §1
Mus musculus [20] = test: In vivo biodistribution of compound in kidneys of MDA-MB-435 implanted athymic mice at 30 min post iv injection; assay type: ADME, organism-based, Kidney; details: 0.5 h; summary of the method: as §1
Mus musculus [21] = test: In vivo biodistribution of compound in liver of MCF-7 transfected with IL-1alpha implanted athymic mice at 30 min post iv injection; assay type: ADME, organism-based; details: 0.5 h; summary of the method: as §1
Mus musculus [22] = test: In vivo biodistribution of compound in heart of MCF-7 transfected with IL-1alpha implanted athymic mice at 30 min post iv injection; assay type: ADME, organism-based; details: 0.5 h; summary of the method: as §1
Mus musculus [23] = test: In vivo biodistribution of compound in tumor of MDA-MB-435 implanted athymic mice at 30 min post iv injection; assay type: ADME, organism-based; details: 0.5 h; summary of the method: as §1
Mus musculus [24] = test: In vivo biodistribution of compound in lungs of MCF-7 transfected with IL-1alpha implanted athymic mice at 30 min post iv injection; assay type: ADME, organism-based, Lung; details: 0.5 h; summary of the method: as §1
Mus musculus [25] = test: In vivo biodistribution of compound in tumor of MCF-7 transfected with IL-1alpha implanted athymic mice at 30 min post iv injection; assay type: ADME, organism-based; details: 0.5 h; summary of the method: as §1
[26] = In vivo biodistribution ratio in tumor to that of blood (T/B ratio) in MCF-7 transfected with IL-1alpha implanted athymic mice; assay type: ADME, organism-based; details: mouse; summary of the method: as §1

Which Ratio (Mus musculus [1]) does the source give for `[11CH3]Oc1ccc(NS(=O)(=O)c2c(F)c(F)c(F)c(F)c2F)cc1F` here?
The Ratio was 0.89.

What about the Injected dose/g (Mus musculus [2]) of the same compound?
Its Injected dose/g is 0.35%.

What about the Injected dose/g (Mus musculus [3]) of the same compound?
The Injected dose/g was 9.2%.

What about the Injected dose/g (Mus musculus [4]) of the same compound?
Its Injected dose/g is 1.75%.

What about the Injected dose/g (Mus musculus [5]) of the same compound?
Its Injected dose/g is 1.99%.

And the Ratio [6]?
Its Ratio is 1.01.

What about the Injected dose/g (Mus musculus [7]) of the same compound?
Its Injected dose/g is 1.7%.

And the Injected dose/g (Mus musculus [8])?
The Injected dose/g was 2.01%.

And the Injected dose/g (Mus musculus [9])?
The Injected dose/g was 1.03%.

And the Injected dose/g (Mus musculus [10])?
The Injected dose/g was 14.92%.

And the Injected dose/g (Mus musculus [11])?
Its Injected dose/g is 1.68%.

And the Ratio [12]?
The Ratio was 5.63.

And the Injected dose/g (Mus musculus [13])?
The Injected dose/g was 8.54%.

What about the Injected dose/g (Mus musculus [14]) of the same compound?
The Injected dose/g was 1.31%.

And the Injected dose/g (Mus musculus [15])?
The Injected dose/g was 5.16%.

What about the Injected dose/g (Mus musculus [16]) of the same compound?
Its Injected dose/g is 6.19%.

And the Injected dose/g (Mus musculus [17])?
Its Injected dose/g is 2.95%.

And the Injected dose/g (Mus musculus [18])?
The Injected dose/g was 1.53%.

And the Injected dose/g (Mus musculus [19])?
Its Injected dose/g is 3.34%.

And the Injected dose/g (Mus musculus [20])?
The Injected dose/g was 17.62%.

What about the Injected dose/g (Mus musculus [21]) of the same compound?
Its Injected dose/g is 6.79%.

And the Injected dose/g (Mus musculus [22])?
Its Injected dose/g is 1.75%.

And the Injected dose/g (Mus musculus [23])?
Its Injected dose/g is 1.92%.

What about the Injected dose/g (Mus musculus [24]) of the same compound?
The Injected dose/g was 4.95%.

What about the Injected dose/g (Mus musculus [25]) of the same compound?
Its Injected dose/g is 1.51%.

And the Kp [26]?
Its Kp is 0.94.
